Measurements taken from ChEMBL document CHEMBL4130522, “Synthesis and Pharmacological Evaluation of Selective Histone Deacetylase 6 Inhibitors in Melanoma Models” (ACS Med Chem Lett, 2017).
One block for each compound: values may come before it. Activity calls are given as the source filed them. The rule behind the calls is not given here.

Legend:
Histone deacetylase 1 = Histone deacetylase 1 (Homo sapiens, UniProt Q13547); assay: Inhibition of recombinant human full length HDAC1 expressed in baculovirus infected Sf9 insect cells using p53 (379 to 382 residues) derived RHKKAc as substrate preincubated for 5 to 10 mins followed by substrate addition measured after 2 hrs by fluorescence assay
Sequence of Histone deacetylase 1 (Q13547 whole entry, the tested form may be a part): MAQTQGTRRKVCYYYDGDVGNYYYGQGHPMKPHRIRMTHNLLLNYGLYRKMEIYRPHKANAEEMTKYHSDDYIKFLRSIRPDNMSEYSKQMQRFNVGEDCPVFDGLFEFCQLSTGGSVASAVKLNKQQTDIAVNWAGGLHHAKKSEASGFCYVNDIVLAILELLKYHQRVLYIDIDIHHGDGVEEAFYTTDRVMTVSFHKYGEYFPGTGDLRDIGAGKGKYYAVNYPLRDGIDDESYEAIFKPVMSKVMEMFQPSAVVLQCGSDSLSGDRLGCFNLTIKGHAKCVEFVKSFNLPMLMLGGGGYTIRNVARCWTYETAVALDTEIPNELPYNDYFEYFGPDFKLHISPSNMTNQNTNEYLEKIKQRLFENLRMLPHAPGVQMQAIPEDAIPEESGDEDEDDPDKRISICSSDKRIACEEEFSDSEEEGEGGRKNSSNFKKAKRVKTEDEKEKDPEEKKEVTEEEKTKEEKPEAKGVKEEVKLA

[1] = target: T1, Protein deacetylase HDAC6 (Homo sapiens, UniProt Q9UBN7); assay: Inhibition of recombinant human full length HDAC6 expressed in baculovirus infected Sf9 insect cells using p53 (379 to 382 residues) derived RHKKAc as substrate preincubated for 5 to 10 mins followed by substrate addition measured after 2 hrs by fluorescence assay
T1 sequence (Q9UBN7 whole entry): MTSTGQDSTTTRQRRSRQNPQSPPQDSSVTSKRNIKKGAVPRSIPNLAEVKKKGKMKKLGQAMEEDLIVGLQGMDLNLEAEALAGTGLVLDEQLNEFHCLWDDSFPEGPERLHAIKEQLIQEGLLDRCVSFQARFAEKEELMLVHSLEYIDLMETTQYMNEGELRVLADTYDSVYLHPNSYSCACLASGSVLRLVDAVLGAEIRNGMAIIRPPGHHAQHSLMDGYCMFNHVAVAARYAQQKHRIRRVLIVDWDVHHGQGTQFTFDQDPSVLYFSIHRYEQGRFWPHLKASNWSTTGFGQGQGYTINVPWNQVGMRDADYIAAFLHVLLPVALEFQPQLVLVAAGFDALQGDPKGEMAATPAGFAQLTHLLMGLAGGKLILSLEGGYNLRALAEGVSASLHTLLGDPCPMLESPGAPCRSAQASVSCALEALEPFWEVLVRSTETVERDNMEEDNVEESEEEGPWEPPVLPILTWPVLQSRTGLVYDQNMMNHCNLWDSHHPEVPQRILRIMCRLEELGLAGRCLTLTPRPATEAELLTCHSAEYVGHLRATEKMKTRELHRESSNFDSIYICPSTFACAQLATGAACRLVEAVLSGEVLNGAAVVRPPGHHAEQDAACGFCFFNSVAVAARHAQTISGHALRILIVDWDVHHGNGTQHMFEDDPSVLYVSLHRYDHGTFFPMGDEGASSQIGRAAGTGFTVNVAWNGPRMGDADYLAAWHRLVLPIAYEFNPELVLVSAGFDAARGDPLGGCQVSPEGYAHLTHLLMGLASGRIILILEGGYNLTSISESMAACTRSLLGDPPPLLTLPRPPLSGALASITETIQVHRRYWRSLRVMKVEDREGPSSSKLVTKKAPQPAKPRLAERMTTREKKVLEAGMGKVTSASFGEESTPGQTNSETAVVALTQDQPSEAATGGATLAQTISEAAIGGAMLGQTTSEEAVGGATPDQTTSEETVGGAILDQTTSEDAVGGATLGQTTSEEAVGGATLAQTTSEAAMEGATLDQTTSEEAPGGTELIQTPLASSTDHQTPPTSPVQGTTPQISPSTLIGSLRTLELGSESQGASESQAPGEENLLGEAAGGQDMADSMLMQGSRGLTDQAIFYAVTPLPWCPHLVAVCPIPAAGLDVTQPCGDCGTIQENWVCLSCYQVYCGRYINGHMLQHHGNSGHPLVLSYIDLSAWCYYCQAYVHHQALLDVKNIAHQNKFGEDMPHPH

Homo sapiens = species: Homo sapiens; assay: Selectivity ratio of IC50 for recombinant human full length HDAC8 expressed in baculovirus infected Sf9 insect cells to IC50 for recombinant human full length HDAC6 expressed in baculovirus infected Sf9 insect cells
[2] = target: T2, Protein deacetylase HDAC6 (Homo sapiens) (UniProt Q9UBN7); assay: Inhibition of recombinant human full length HDAC6 expressed in baculovirus infected Sf9 insect cells up to 30 uM using p53 (379 to 382 residues) derived RHKKAc as substrate preincubated for 5 to 10 mins followed by substrate addition measured after 2 hrs by fluorescence assay
T2 sequence (whole entry): T1 sequence (Q9UBN7 whole entry)

Mus musculus [3] = species: Mus musculus; assay: Antiproliferative activity against mouse SM1 cells at 1 to 15 uM after 48 hrs by MTS assay; assay type: functional, cell-based
B16 [4] = assay: Antiproliferative activity against mouse B16 cells at 1 to 15 uM after 48 hrs by MTS assay; assay type: functional, cell-based
Mus musculus [5] = species: Mus musculus; assay: Antiproliferative activity against mouse FcMCL cells at 1 to 15 uM after 48 hrs by MTS assay; assay type: functional, cell-based
[6] = target: T2, Protein deacetylase HDAC6 (Homo sapiens); assay: Inhibition of HDAC6 in human WM795 cells assessed as increase in acetylated alpha-tubulin levels at 0.5 to 8 uM after 24 hrs by Western blot method; assay type: cell-based
Outline: (§1)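 WM795 human melanoma cells were treated for 24 h across a range of concentrations. Protein extracts were run on SDS-PAGE and immunoblotted with antibodies to HDAC6, α-tubulin, acetylated α-tubulin, histone H3 and acetylated H3. A selective HDAC6 inhibitor and a pan-HDAC inhibitor were included on each blot as positive controls. Blots are representative of three independent experiments.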

[7] = target: T2, Protein deacetylase HDAC6 (Homo sapiens); assay: Inhibition of HDAC6 in human WM795 cells assessed as increase in acetylated histone H3 levels at 0.5 to 8 uM after 24 hrs by Western blot method; assay type: cell-based; outline: as §1
[8] = target: T3, Protein deacetylase HDAC6 (Mus musculus) (UniProt Q9Z2V5); assay: Inhibition of HDAC6 in C57BL/6 mouse primary peritoneal macrophages assessed as decrease in IL-10 production at 3 uM after 24 hrs by ELISA
T3 sequence (whole entry): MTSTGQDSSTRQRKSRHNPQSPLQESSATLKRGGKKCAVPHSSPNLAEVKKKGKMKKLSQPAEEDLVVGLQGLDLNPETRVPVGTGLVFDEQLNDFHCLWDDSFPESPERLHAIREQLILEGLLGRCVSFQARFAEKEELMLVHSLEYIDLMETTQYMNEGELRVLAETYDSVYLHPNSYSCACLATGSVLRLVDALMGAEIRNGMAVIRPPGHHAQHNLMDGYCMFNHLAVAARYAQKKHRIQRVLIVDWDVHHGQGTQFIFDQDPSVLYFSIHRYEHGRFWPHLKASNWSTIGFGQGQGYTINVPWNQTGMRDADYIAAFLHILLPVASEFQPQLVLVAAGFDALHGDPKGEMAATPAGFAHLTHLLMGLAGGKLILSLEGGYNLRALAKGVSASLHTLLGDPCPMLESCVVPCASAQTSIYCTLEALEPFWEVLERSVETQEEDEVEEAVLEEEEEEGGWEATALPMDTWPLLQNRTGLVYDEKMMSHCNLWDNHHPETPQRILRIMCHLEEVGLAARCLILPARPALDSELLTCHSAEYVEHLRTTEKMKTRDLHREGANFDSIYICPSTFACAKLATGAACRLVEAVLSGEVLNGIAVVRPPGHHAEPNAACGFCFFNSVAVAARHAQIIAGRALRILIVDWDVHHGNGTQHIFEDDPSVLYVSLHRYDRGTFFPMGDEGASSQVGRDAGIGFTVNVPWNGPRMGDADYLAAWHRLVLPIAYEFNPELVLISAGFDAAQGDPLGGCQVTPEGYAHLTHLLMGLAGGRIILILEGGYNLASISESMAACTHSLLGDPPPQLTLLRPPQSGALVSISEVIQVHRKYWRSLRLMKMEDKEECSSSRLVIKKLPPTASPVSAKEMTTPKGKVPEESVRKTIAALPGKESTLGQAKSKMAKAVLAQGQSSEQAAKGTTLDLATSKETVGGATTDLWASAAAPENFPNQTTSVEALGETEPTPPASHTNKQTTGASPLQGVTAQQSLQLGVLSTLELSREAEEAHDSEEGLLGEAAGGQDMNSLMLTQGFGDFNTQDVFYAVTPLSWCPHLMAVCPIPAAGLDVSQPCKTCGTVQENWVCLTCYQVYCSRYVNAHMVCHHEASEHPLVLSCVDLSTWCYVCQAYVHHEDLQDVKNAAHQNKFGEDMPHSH
Outline: (§2)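 Cells (primary peritoneal elicited macrophages from C57BL/6 mice, or RAW264.7 murine macrophages) stimulated with LPS 1 µg/mL, with or without 3 µM compound, for 24 h; supernatants collected and IL-10 quantified by ELISA; statistics versus untreated cells.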

[9] = target: T3, Protein deacetylase HDAC6 (Mus musculus); assay: Inhibition of HDAC6 in mouse RAW264.7 cells assessed as decrease in IL-10 production at 3 uM after 24 hrs by ELISA; assay type: cell-based; outline: as §2
[10] = Half life in human liver microsomes at 200 uM in presence of NADPH by LC-MS/MS analysis; assay type: ADME, microsome
[11] = Half life in mouse liver microsomes at 200 uM in presence of NADPH by LC-MS/MS analysis; assay type: ADME, microsome
[12] = Antitumor activity against mouse B16-F10-luc cells xenografted in C57BL/6 mouse assessed as mouse survival rate at 20 mg/kg, ip administered daily for 22 days (reference value: 40%); assay type: functional; settings: 528 h
Mus musculus [13] = assay: Antitumor activity against mouse B16-F10-luc cells xenografted in C57BL/6 mouse assessed as reduction in tumor volume at 20 mg/kg, ip administered daily for 22 days; assay type: functional, organism-based
Outline: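 C57BL/6 mice implanted subcutaneously with B16-F10-luc WT cells; daily intraperitoneal dosing at 20 mg/kg for 22 days versus vehicle group; tumor volume and survival monitored throughout.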

Mus musculus [14] = assay: Antitumor activity against mouse B16-F10-luc cells xenografted in C57BL/6 SCID mouse assessed as tumor growth inhibition at 20 mg/kg, ip administered daily for 20 days; assay type: functional, organism-based
B16 [15] = assay: Antiproliferative activity against mouse B16 cells at lower concentration after 48 hrs by MTS assay; assay type: functional, cell-based
Mus musculus [16] = species: Mus musculus; assay: Antiproliferative activity against mouse FcMCL cells at lower concentration after 48 hrs by MTS assay; assay type: functional, cell-based

SMILES: CCCCN(Cc1ccc(C(=O)NO)cc1)C(=O)NCCN1CCCC1
IC50 (Histone deacetylase 1): 14.4 µM | IC50 ([1]; read-out: IC50): 74 nM

SMILES: CCCCN(Cc1ccc(N(O)C=O)cc1)C(=O)Nc1ccccc1
IC50 (Histone deacetylase 1): > 30 µM | IC50 ([1]; read-out: IC50): 1020 nM

SMILES: CCCCN(C(=O)Nc1cccc(N(C)C)c1)c1ccc(C(=O)NO)cc1
IC50 (Histone deacetylase 1): > 30 µM | IC50 ([1]; read-out: IC50): 1790 nM

SMILES: CCCCN(Cc1ccc(C(=O)NO)cc1)C(=O)Nc1cc(C)ccn1
IC50 (Histone deacetylase 1): 7.54 µM | IC50 ([1]; read-out: IC50): 43 nM

SMILES: O=C(O)c1ccc(CN(CCCCO)C(=O)Nc2ccccc2)cc1
IC50 ([1]; sf9): Not Active | inhibition [2]: inactive

SMILES: CCCCN(Cc1ccc(C(=O)NO)cc1)C(=O)Nc1ncccn1
IC50 ([1]; read-out: IC50): 6 nM | Activity (Mus musculus [3]): Active | Activity (B16 [4]): Active | Activity (Mus musculus [5]): Active | inhibition [6]: Active | inhibition [7]: inactive

SMILES: CCCCN(Cc1ccc(C(=O)NO)cc1)C(=O)Nc1ccc2cn[nH]c2c1
Ratio IC50 (Homo sapiens): > 500 | IC50 ([1]; read-out: IC50): 1.6 nM | Activity (Mus musculus [3]): Active | Activity (B16 [4]): Active | Activity (Mus musculus [5]): Active | inhibition [6]: Active | inhibition [7]: inactive | inhibition [8]: Active | inhibition [9]: Active | half-life at 200 µM [10]: 408 min | half-life at 200 µM [11]: 239 min | survival at 20 mg/kg [12]: 100% | Activity (Mus musculus [13]): Active | TGI (Mus musculus [14]): inactive

SMILES: CCCCN(Cc1ccc(C(=O)NO)cc1)C(=O)Nc1cccc(N(C)C)c1
Ratio IC50 (Homo sapiens): > 500 | IC50 ([1]; read-out: IC50): 1.7 nM | Activity (B16 [15]): Active | Activity (Mus musculus [16]): Active | inhibition [6]: Active | inhibition [7]: inactive

SMILES: CCCCN(Cc1ccc(NC(=O)[C@H](C)N)cc1)C(=O)Nc1ccccc1
IC50 ([1]; sf9): Not Active

SMILES: CN1CCc2c(c3ccccc3n2Cc2ccc(C(=O)NO)cc2)C1
Activity (Mus musculus [13]): Active

Continued, in another order:

IC50 ([1]; sf9): Not Active
SMILES: CCCCN(Cc1ccc(NC(=O)CN)cc1)C(=O)Nc1ccccc1

IC50 ([1]; sf9): Not Active
SMILES: CCCCN(Cc1ccc(/C(N)=N/O)cc1)C(=O)Nc1ccccc1

IC50 (Histone deacetylase 1): 2.91 µM | IC50 ([1]; read-out: IC50): 0.87 nM
SMILES: O=C(NO)c1ccc(CN(CCCCO)C(=O)Nc2ccccc2)cc1
Ratio IC50 (Homo sapiens): > 500

IC50 (Histone deacetylase 1): 6.13 µM | IC50 ([1]; read-out: IC50): 12 nM
SMILES: CC(C)CN(Cc1ccc(C(=O)NO)cc1)C(=O)Nc1ccccc1

inhibition [6]: Active | inhibition [7]: inactive
SMILES: CCCCN(Cc1ccc(C(=O)NO)cc1)C(=O)Nc1ccccc1
